In ChEMBL document CHEMBL5154715, “Phenolic Lipids Derived from Cashew Nut Shell Liquid to Treat Metabolic Diseases” (J Med Chem, 2022):
Activity calls are given as the source filed them. No cut-off for these calls is given here.

Columns and labels:
[1] = target: T1, Peroxisome proliferator-activated receptor gamma (Homo sapiens) (UniProt P37231); assay: Agonist activity at human PPARgamma expressed in HEK293 cells assessed as maximal activity by luciferase/beta-galactosidase reporter gene assay relative to rosiglitazone; assay type: cell-based; conditions: filed as agonist
T1 sequence (whole entry): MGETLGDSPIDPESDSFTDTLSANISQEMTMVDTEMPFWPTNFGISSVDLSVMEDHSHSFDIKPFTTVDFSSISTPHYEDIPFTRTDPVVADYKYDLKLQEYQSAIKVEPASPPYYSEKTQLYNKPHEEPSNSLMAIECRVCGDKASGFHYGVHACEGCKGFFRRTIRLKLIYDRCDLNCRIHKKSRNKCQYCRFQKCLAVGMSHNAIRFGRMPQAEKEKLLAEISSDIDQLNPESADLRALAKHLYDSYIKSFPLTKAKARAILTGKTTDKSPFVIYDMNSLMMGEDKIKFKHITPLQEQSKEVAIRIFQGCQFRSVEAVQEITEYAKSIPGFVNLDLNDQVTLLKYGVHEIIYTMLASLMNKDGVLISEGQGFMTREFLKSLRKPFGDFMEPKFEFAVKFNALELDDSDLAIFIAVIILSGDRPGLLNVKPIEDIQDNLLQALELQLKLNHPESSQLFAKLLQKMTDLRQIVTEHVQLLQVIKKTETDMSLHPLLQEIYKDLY
Summary of the method: (§1)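 HEK293 cells in charcoal-stripped FBS, calcium phosphate co-transfected with GAL4-hPPAR LBD fusion, UAS-luciferase and β-galactosidase. Ligand added 6–8 h post transfection, full dose–response, harvested 14–16 h later. Luciferase normalized to β-galactosidase.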

[2] = target: T1, Peroxisome proliferator-activated receptor gamma (Homo sapiens); assay: Agonist activity at human PPARgamma transfected in HEK293 cells assessed as relative luciferase unit at 50 uM measured after 16 hrs by luciferase reporter gene assay; assay type: cell-based; conditions: filed as agonist
Summary of the method: (§2)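 GAL4-hPPAR (α or γ) plus UAS-luciferase and β-galactosidase transiently co-transfected into HEK293 cells, then treated with 50 μM compound for 16 h. RLU = luciferase/β-galactosidase × time, vehicle (DMSO) set to 1. Mean ± SD, N = 3; one-way ANOVA with Holm–Šidák vs vehicle.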

[3] = target: T2, Peroxisome proliferator-activated receptor alpha (Mus musculus) (UniProt P23204); assay: Agonist activity at human PPARalpha in mouse hepatocytes assessed as induction of fabp1 mRNA expression at 50 uM incubated for 16 hrs by quantitative real-time PCR analysis; assay type: cell-based; conditions: Hepatocyte, filed as agonist
T2 sequence (whole entry): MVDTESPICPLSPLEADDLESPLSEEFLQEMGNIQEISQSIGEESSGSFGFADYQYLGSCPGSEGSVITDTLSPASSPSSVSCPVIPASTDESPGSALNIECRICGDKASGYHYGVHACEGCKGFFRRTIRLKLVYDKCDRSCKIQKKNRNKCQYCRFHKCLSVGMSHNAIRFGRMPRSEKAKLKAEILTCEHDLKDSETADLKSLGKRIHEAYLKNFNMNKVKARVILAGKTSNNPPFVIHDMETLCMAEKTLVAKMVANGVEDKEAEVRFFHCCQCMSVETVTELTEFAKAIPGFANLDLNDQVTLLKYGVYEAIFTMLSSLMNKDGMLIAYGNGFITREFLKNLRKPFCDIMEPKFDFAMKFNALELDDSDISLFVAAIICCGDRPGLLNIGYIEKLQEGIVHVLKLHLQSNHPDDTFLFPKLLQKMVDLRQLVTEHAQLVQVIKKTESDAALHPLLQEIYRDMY
Summary of the method: (§3)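 Collagenase-perfused mouse primary hepatocytes from WT mice, plated 2 h in attachment medium, overnight in M199 with 5% charcoal-stripped FBS and 1 nM insulin. Treated next day in serum-free M199 with 50 μM compound for 16 h. RNA qPCR (SYBR Green), comparative Ct method.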

[4] = system: Hepatocyte; assay: Cytotoxicity against mouse primary hepatocytes at 25 uM by MTT assay; assay type: toxicity, cell-based; conditions: 264 h, time 11 day
[5] = system: HEK293; assay: Cytotoxicity against HEK293 cells at 25 uM by MTT assay; assay type: toxicity, cell-based; conditions: human, hek293, 264 h, time 11 day
Summary of the method: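 MTT assay in HEK293 cells with compounds dosed at 25 μM.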

[6] = target: T3, Peroxisome proliferator-activated receptor alpha (Homo sapiens, UniProt Q07869); assay: Agonist activity at human PPARalpha expressed in HEK293 cells by luciferase/beta-galactosidase reporter gene assay; assay type: cell-based; summary of the method: as §1
T3 sequence (Q07869 whole entry): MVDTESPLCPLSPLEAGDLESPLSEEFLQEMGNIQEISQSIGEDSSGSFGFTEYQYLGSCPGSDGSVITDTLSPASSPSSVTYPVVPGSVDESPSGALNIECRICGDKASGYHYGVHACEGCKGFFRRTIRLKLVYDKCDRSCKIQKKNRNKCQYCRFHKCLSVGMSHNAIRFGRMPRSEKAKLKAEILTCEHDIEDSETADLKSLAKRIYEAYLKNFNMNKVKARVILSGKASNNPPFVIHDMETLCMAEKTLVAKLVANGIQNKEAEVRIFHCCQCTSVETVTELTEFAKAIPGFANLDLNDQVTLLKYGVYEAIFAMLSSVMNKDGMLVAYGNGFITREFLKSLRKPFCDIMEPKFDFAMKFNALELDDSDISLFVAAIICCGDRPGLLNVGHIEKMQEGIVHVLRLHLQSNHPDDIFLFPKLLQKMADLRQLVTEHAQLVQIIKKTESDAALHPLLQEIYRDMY

[7] = target: T2, Peroxisome proliferator-activated receptor alpha (Mus musculus); assay: Agonist activity at human PPARalpha in mouse hepatocytes assessed as induction of Pdk4 mRNA expression at 50 uM incubated for 16 hrs by quantitative real-time PCR analysis; assay type: cell-based; conditions: Hepatocyte, filed as agonist; summary of the method: as §3
[8] = target: T4, Peroxisome proliferator-activated receptor delta (Homo sapiens) (UniProt Q03181); conditions: HEK293, filed as agonist
T4 sequence (whole entry): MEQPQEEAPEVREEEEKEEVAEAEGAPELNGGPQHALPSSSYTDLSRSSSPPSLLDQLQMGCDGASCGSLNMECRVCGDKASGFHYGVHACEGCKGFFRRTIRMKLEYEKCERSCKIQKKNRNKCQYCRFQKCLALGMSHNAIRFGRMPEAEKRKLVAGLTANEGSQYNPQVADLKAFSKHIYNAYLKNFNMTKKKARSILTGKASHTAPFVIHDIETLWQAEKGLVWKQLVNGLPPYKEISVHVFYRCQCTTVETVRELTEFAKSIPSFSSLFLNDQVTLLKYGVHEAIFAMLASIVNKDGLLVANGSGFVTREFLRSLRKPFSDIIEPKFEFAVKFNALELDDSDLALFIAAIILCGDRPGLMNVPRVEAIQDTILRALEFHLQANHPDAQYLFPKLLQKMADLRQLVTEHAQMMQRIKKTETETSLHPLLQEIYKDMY

[9] = target: T5, Peroxisome proliferator-activated receptor alpha (Homo sapiens) (UniProt Q07869); assay: Agonist activity at human PPARalpha transfected in HEK293 cells assessed as relative luciferase unit at 50 uM measured after 16 hrs by luciferase reporter gene assay; assay type: cell-based; conditions: filed as agonist; summary of the method: as §2
T5 sequence (whole entry): T3 sequence (Q07869 whole entry)

[10] = target: T5, Peroxisome proliferator-activated receptor alpha (Homo sapiens); assay: Agonist activity at human PPARalpha expressed in HEK293 cells assessed as maximal activity by luciferase/beta-galactosidase reporter gene assay relative to GW7647; assay type: cell-based; summary of the method: as §1
[11] = target: T2, Peroxisome proliferator-activated receptor alpha (Mus musculus); assay: Agonist activity at human PPARalpha in mouse hepatocytes assessed as induction of Fgf21 mRNA expression at 50 uM incubated for 16 hrs by quantitative real-time PCR analysis; assay type: cell-based; conditions: Hepatocyte, filed as agonist; summary of the method: as §3
[12] = target: T6, Peroxisome proliferator-activated receptor gamma (Homo sapiens, UniProt P37231); assay: Agonist activity at human PPARgamma expressed in HEK293 cells by luciferase/beta-galactosidase reporter gene assay; assay type: cell-based; summary of the method: as §1
T6 sequence (P37231 whole entry): T1 sequence (whole entry)

With `CCCCCCCCCCCCCCCc1cccc(OCC(=O)O)c1` the Emax [1] was over 90%, the Activity [2] was “Active” and the Activity [3] was “Active”. For the same molecule, the Activity [4] was “Non-Toxic”, the Activity [5] was “Toxic” and the EC50 [6] was 1.1 µM. The Activity [7] was “Active”, the EC50 [8] was 10 µM and the Activity [9] was “Active”. The Emax [10] was 30%, the Activity [11] was “Active” and the EC50 [12] was 3.7 µM.
